The test system of data set [1] is Influenza A virus. The data set is described as follows: Antiviral activity against oseltamivir resistant-Influenza A virus A/TW/6663/09 (H1N1) infected in MDCK cells after 72 hrs by crystal violet-staining based assay. Format: functional, organism-based. An outline of the steps:
(§1)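 Cells seeded at 2 × 10^4/well in E10 (DMEM, 10% FBS), 16–24 h at 37 °C/5% CO2, washed with DPBS, then infected at nine-fold TCID50 with or without serial compound concentrations. Influenza is run in MDCK and enterovirus/rhinovirus in RD. Incubated 72 h, fixed in 4% paraformaldehyde, stained with 0.1% crystal violet, and read for cell density. EC50 = 50% CPE inhibition by Reed–Muench; mean ± S.D. of at least three runs.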

The subject of data set [2] is Influenza A virus. The data set is described as follows: Antiviral activity against oseltamivir resistant-Influenza A virus A/TW/7855/09 (H1N1) infected in MDCK cells after 72 hrs by crystal violet-staining based assay. Format: functional, organism-based. An outline of the steps:
as §1

Data set [3] in a line: Selectivity ratio of CC50 for MDCK cells to EC50 for oseltamivir resistant-Influenza A virus A/TW/7855/09 (H1N1). Format: toxicity. The settings on record: dog, read-out: Ratio CC50/EC50. An outline of the steps:
(§2)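 MDCK cells (2 × 10^4/well, E10, 16–24 h) infected at nine-fold TCID50 with compound for 72 h, 37 °C, 5% CO2. Cells were fixed in 4% paraformaldehyde and stained with crystal violet; EC50 is from Reed–Muench. For CC50, cells had compound alone for 72 h, then MTT 3 h, DMSO, A570, Reed–Muench. SI = CC50/EC50; three independent experiments.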

A short description of data set [4]: Selectivity ratio of CC50 for MDCK cells to EC50 for oseltamivir resistant-Influenza A virus A/TW/6663/09 (H1N1). The class given is toxicity. The settings on record: dog, read-out: Ratio CC50/EC50. An outline of the steps: as §2

This is an account of results in ChEMBL document CHEMBL4316597, “Design, Synthesis, and Biological Evaluation of Itaconic Acid Derivatives as Potential Anti-Influenza Agents” (J Med Chem, 2019).

pEC50: −log10 of the molar value.

As to `C=C(CC(=O)Nc1ccc(F)cc1F)C(=O)Nc1ccc(F)cc1F`, the pEC50 – broadly, the EC50 on a negative log10 scale, so that one unit is a factor of ten – in data set [1] was 5.32; in data set [2] it was 5.59. Besides, the selectivity ratio was determined as 33 in data set [3] and 18 in data set [4].
